Data as given in ChEMBL document CHEMBL1145884, “Synthesis and biological activity of novel 1beta-methylcarbapenems with oxyiminopyrrolidinylamide moiety” (2003).
In brackets after ≈: the same amount, converted by molar mass.

Legend:
[1] = Compound was evaluated for its relative half life of hydrolysis to meropenem by partially purified porcine renal dihydropeptidase-I (DHP-I); type: functional; conditions: Sus scrofa
Enterobacter cloacae [2] = test: Compound was evaluated for its antibacterial activity against Enterobacter cloacae P99; type: functional
Escherichia coli [3] = test: Compound was evaluated for its antibacterial activity against Escherichia coli CCARM 1116 MDR; type: functional
Escherichia coli [4] = test: Compound was evaluated for its antibacterial activity against Escherichia coli CCARM 1117 MDR; type: functional
Escherichia coli [5] = test: Compound was evaluated for its antibacterial activity against Escherichia coli DC 0; type: functional
Escherichia coli [6] = test: Compound was evaluated for its antibacterial activity against Escherichia coli DC 2; type: functional
Escherichia coli [7] = test: Compound was evaluated for its antibacterial activity against Escherichia coli TEM; type: functional
Escherichia coli [8] = test: Antibacterial activity against Escherichia coli 078; type: functional
How it was run: (§1)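 MIC was determined by agar dilution on Mueller–Hinton medium.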

Escherichia coli [9] = test: Antibacterial activity against Escherichia coli 1507E; type: functional; how it was run: as §1
Escherichia coli [10] = test: Compound was evaluated for its antibacterial activity against Escherichia coli 0157:H7; type: functional
Escherichia coli [11] = test: Compound was evaluated for its antibacterial activity against Escherichia coli ATCC 25922; type: functional
Escherichia coli [12] = test: Compound was evaluated for its antibacterial activity against Escherichia coli CCARM 1108 MDR; type: functional
Escherichia coli [13] = test: Compound was evaluated for its antibacterial activity against Escherichia coli CCARM 1109 MDR; type: functional
Escherichia coli [14] = test: Compound was evaluated for its antibacterial activity against Escherichia coli CCARM 1111 MDR; type: functional
Escherichia coli [15] = test: Compound was evaluated for its antibacterial activity against Escherichia coli CCARM 1112 MDR; type: functional
Escherichia coli [16] = test: Compound was evaluated for its antibacterial activity against Escherichia coli CCARM 1113 MDR; type: functional
Escherichia coli [17] = test: Compound was evaluated for its antibacterial activity against Escherichia coli CCARM 1114 MDR; type: functional
Escherichia coli [18] = test: Compound was evaluated for its antibacterial activity against Escherichia coli CCARM 1115 MDR; type: functional
Enterobacter cloacae [19] = test: Antibacterial activity against Enterobacter cloacae 1321E; type: functional; how it was run: as §1
Klebsiella pneumoniae [20] = test: Compound was evaluated for its antibacterial activity against Klebsiella pneumoniae 8 ESBL; type: functional
Klebsiella pneumoniae [21] = test: Compound was evaluated for its antibacterial activity against Klebsiella pneumoniae 9 ESBL; type: functional
Klebsiella oxytoca = test: Compound was evaluated for its antibacterial activity against Klebsiella oxytoca 1082E; type: functional
Klebsiella pneumoniae [22] = test: Compound was evaluated for its antibacterial activity against Klebsiella pneumoniae 1 ESBL; type: functional
Klebsiella pneumoniae [23] = test: Compound was evaluated for its antibacterial activity against Klebsiella pneumoniae 10 ESBL; type: functional
Klebsiella pneumoniae [24] = test: Compound was evaluated for its antibacterial activity against Klebsiella pneumoniae 3 ESBL; type: functional
Klebsiella pneumoniae [25] = test: Compound was evaluated for its antibacterial activity against Klebsiella pneumoniae 4 ESBL; type: functional
Klebsiella pneumoniae [26] = test: Compound was evaluated for its antibacterial activity against Klebsiella pneumoniae 5 ESBL; type: functional
Klebsiella aerogenes = test: Antibacterial activity against Klebsiella aerogenes 1522E; type: functional; how it was run: as §1
Pseudomonas aeruginosa [27] = test: Compound was evaluated for its antibacterial activity against Pseudomonas aeruginosa 1 MDR; type: functional
Pseudomonas aeruginosa [28] = test: Compound was evaluated for its antibacterial activity against Pseudomonas aeruginosa 2 MDR; type: functional
Pseudomonas aeruginosa [29] = test: Compound was evaluated for its antibacterial activity against Pseudomonas aeruginosa ATCC 27853; type: functional
Pseudomonas aeruginosa [30] = test: Antibacterial activity against Pseudomonas aeruginosa 1771M; type: functional; how it was run: as §1
Pseudomonas aeruginosa [31] = test: Antibacterial activity against Pseudomonas aeruginosa 9027; type: functional; how it was run: as §1
Shigella sonnei = test: Compound was evaluated for its antibacterial activity against Shigella sonnei ATCC 9290; type: functional
Salmonella enteritidis [32] = test: Compound was evaluated for its antibacterial activity against […] enteritidis; type: functional, Salmonella enterica subsp. enterica serovar Enteritidis; conditions: Salmonella enterica
Salmonella enteritidis [33] = test: Compound was evaluated for its antibacterial activity against […] enteritidis 1; type: functional, Salmonella enterica subsp. enterica serovar Enteritidis; conditions: Salmonella enterica
Salmonella enteritidis [34] = test: Compound was evaluated for its antibacterial activity against […] enteritidis 2; type: functional, Salmonella enterica subsp. enterica serovar Enteritidis; conditions: Salmonella enterica
Salmonella enteritidis [35] = test: Compound was evaluated for its antibacterial activity against […] enteritidis 3; type: functional, Salmonella enterica subsp. enterica serovar Enteritidis; conditions: Salmonella enterica
Salmonella typhimurium [36] = test: Antibacterial activity against Salmonella Typhimurium; type: functional, Salmonella enterica subsp. enterica serovar Typhimurium; conditions: Salmonella enterica; how it was run: as §1
Salmonella typhimurium [37] = test: Compound was evaluated for its antibacterial activity against Salmonella Typhimurium; type: functional, Salmonella enterica subsp. enterica serovar Typhimurium; conditions: Salmonella enterica
Salmonella typhimurium [38] = test: Compound was evaluated for its antibacterial activity against Salmonella Typhimurium 1; type: functional, Salmonella enterica subsp. enterica serovar Typhimurium; conditions: Salmonella enterica
Salmonella typhimurium [39] = test: Compound was evaluated for its antibacterial activity against Salmonella Typhimurium 2; type: functional, Salmonella enterica subsp. enterica serovar Typhimurium; conditions: Salmonella enterica
Shigella flexneri = test: Compound was evaluated for its antibacterial activity against Shigella flexneri ATCC 9199; type: functional
Streptococcus pyogenes = test: Antibacterial activity against Streptococcus pyogenes 308A; type: functional
Staphylococcus aureus [40] = test: Antibacterial activity against Staphylococcus aureus 285; type: functional
Staphylococcus aureus [41] = test: Antibacterial activity against Staphylococcus aureus 503; type: functional
Staphylococcus aureus [42] = test: Antibacterial activity against Staphylococcus aureus SG 511; type: functional
Escherichia coli [43] = test: Compound was evaluated for its antibacterial activity against Escherichia coli CCARM 1110 MDR; type: functional
Klebsiella pneumoniae [44] = test: Compound was evaluated for its antibacterial activity against Klebsiella pneumoniae 7 ESBL; type: functional
Klebsiella pneumoniae [45] = test: Compound was evaluated for its antibacterial activity against Klebsiella pneumoniae 2 ESBL; type: functional
Klebsiella pneumoniae [46] = test: Compound was evaluated for its antibacterial activity against Klebsiella pneumoniae 6 ESBL; type: functional
Pseudomonas aeruginosa [47] = test: Compound was evaluated for its antibacterial activity against Pseudomonas aeruginosa 3 MDR; type: functional
Pseudomonas aeruginosa [48] = test: Antibacterial activity against Pseudomonas aeruginosa 1592E

## C[C@@H](O)[C@H]1C(=O)N2C(C(=O)O)=C(S[C@@H]3CN[C@H](C(=O)N4CC/C(=N/O)C4)C3)[C@H](C)[C@H]12
[1]
  relative t1/2 (DHP-I hydrolysis vs meropenem): 1.03
Enterobacter cloacae [2]
  MIC: 0.13 µg/mL (≈ 0.296 µM)
Escherichia coli [3]
  MIC: 0.016 µg/mL (≈ 0.0365 µM)
Escherichia coli [4]
  MIC: 0.03 µg/mL (≈ 0.0684 µM)
Escherichia coli [5]
  MIC: 0.03 µg/mL (≈ 0.0684 µM)
Escherichia coli [6]
  MIC: 0.016 µg/mL (≈ 0.0365 µM)
Escherichia coli [7]
  MIC: 0.016 µg/mL (≈ 0.0365 µM)
Escherichia coli [8]
  MIC: 0.025 µg/mL (≈ 0.057 µM)
Escherichia coli [9]
  MIC: 0.025 µg/mL (≈ 0.057 µM)
Escherichia coli [10]
  MIC: 0.016 µg/mL (≈ 0.0365 µM)
Escherichia coli [11]
  MIC: 0.016 µg/mL (≈ 0.0365 µM)
Escherichia coli [12]
  MIC: 0.03 µg/mL (≈ 0.0684 µM)
Escherichia coli [13]
  MIC: 0.06 µg/mL (≈ 0.137 µM)
Escherichia coli [14]
  MIC: 0.016 µg/mL (≈ 0.0365 µM)
Escherichia coli [15]
  MIC: 0.016 µg/mL (≈ 0.0365 µM)
Escherichia coli [16]
  MIC: 0.06 µg/mL (≈ 0.137 µM)
Escherichia coli [17]
  MIC: 0.13 µg/mL (≈ 0.296 µM)
Escherichia coli [18]
  MIC: 0.03 µg/mL (≈ 0.0684 µM)
Enterobacter cloacae [19]
  MIC: 0.013 µg/mL (≈ 0.0296 µM)
Klebsiella pneumoniae [20]
  MIC: 0.25 µg/mL (≈ 0.57 µM)
Klebsiella pneumoniae [21]
  MIC: 0.03 µg/mL (≈ 0.0684 µM)
Klebsiella oxytoca
  MIC: 0.13 µg/mL (≈ 0.296 µM)
Klebsiella pneumoniae [22]
  MIC: 0.03 µg/mL (≈ 0.0684 µM)
Klebsiella pneumoniae [23]
  MIC: 0.016 µg/mL (≈ 0.0365 µM)
Klebsiella pneumoniae [24]
  MIC: 0.13 µg/mL (≈ 0.296 µM)
Klebsiella pneumoniae [25]
  MIC: 0.03 µg/mL (≈ 0.0684 µM)
Klebsiella pneumoniae [26]
  MIC: 0.016 µg/mL (≈ 0.0365 µM)
Klebsiella aerogenes
  MIC: 0.025 µg/mL (≈ 0.057 µM)
Pseudomonas aeruginosa [27]
  MIC: 1 µg/mL (≈ 2.28 µM)
Pseudomonas aeruginosa [28]
  MIC: 8 µg/mL (≈ 18.2 µM)
Pseudomonas aeruginosa [29]
  MIC: 1 µg/mL (≈ 2.28 µM)
Pseudomonas aeruginosa [30]
  MIC: 0.195 µg/mL (≈ 0.445 µM)
Pseudomonas aeruginosa [31]
  MIC: 0.391 µg/mL (≈ 0.892 µM)
Shigella sonnei
  MIC: 0.016 µg/mL (≈ 0.0365 µM)
Salmonella enteritidis [32]
  MIC: 0.016 µg/mL (≈ 0.0365 µM)
Salmonella enteritidis [33]
  MIC: 0.016 µg/mL (≈ 0.0365 µM)
Salmonella enteritidis [34]
  MIC: ≤ 8 ng/mL
Salmonella enteritidis [35]
  MIC: 0.016 µg/mL (≈ 0.0365 µM)
Salmonella typhimurium [36]
  MIC: 0.025 µg/mL (≈ 0.057 µM)
Salmonella typhimurium [37]
  MIC: 0.03 µg/mL (≈ 0.0684 µM)
Salmonella typhimurium [38]
  MIC: 0.016 µg/mL (≈ 0.0365 µM)
Salmonella typhimurium [39]
  MIC: 0.03 µg/mL (≈ 0.0684 µM)
Shigella flexneri
  MIC: 0.016 µg/mL (≈ 0.0365 µM)
Streptococcus pyogenes
  MIC: 0.013 µg/mL (≈ 0.0296 µM)
Staphylococcus aureus [40]
  MIC: 0.195 µg/mL (≈ 0.445 µM)
Staphylococcus aureus [41]
  MIC: 0.098 µg/mL (≈ 0.223 µM)
Staphylococcus aureus [42]
  MIC: 0.195 µg/mL (≈ 0.445 µM)
Escherichia coli [43]
  MIC: 0.06 µg/mL (≈ 0.137 µM)
Klebsiella pneumoniae [44]
  MIC: 0.06 µg/mL (≈ 0.137 µM)
Klebsiella pneumoniae [45]
  MIC: 0.03 µg/mL (≈ 0.0684 µM)
Klebsiella pneumoniae [46]
  MIC: 0.03 µg/mL (≈ 0.0684 µM)
Pseudomonas aeruginosa [47]
  MIC: 8 µg/mL (≈ 18.2 µM)
Pseudomonas aeruginosa [48]
  MIC: 0.391 µg/mL (≈ 0.892 µM)
